This is one part of a sample in which hits are shown more often than they occur.
Dynein transport = inhibitors of GR-EGFP nuclear translocation, primary screen, dynein cargo transport inhibitor project, imaging, high-content, 3617.4 mouse cells; test concentration mostly 20 µM; stimulated with dexamethasone, 1 µM; active compounds read low; z-score, hits read low; actives 0.47% (n = 220,000); AID 1381, 2008;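 active means plate z-score of nuclear minus cytoplasmic receptor signal below a set negative limit, without overly bright fluorescence or cell loss, cut at about -3.5 in these data, passing the limit was not always enough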;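 further: z-score of nuclear minus cytoplasmic ring GR-EGFP intensity difference per well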
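Buffer or medium: tet-free, stripped-serum medium; reagent: dexamethasone at 1.0 µM final, 30 min; incubation: 48 h induction, 1 h compound, 30 min dex at 37 °C; measured by: formaldehyde fixation, Hoechst nuclear stain, 10x automated fluorescence imaging; read-out: nuclear-to-cytoplasmic GR-EGFP distribution per well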
L major viab = Leishmania major promastigote growth inhibition, primary screen; actives 9% (n = 200,000); Leishmania major promastigotes, resazurin fluorescence viability; AID 1063, 2008; inhibition, % at 10 µM; in the data active means inhibition above about 50%;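 further: promastigotes grown with compound for 44 hours at 28 °C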
CHOP UPR activ = activators of apoptotic CHOP UPR arm, primary screen, cell-based, CHO-CHOP luciferase reporter, luminescence, uHTS | actives 0.34% (n = 330,000) | AID 449763, 2010 | UPR activation; percent of tunicamycin response over DMSO baseline | activation, % at 10 µM;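 active means at 10 µM dose, activation of 40% or more, normalized to positive control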;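 further: 100% = tunicamycin at 10 µg/mL and 0% = DMSO alone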
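Dosing – one dose, 10 µM in 0.5% DMSO · System – CHO-CHOP cells, stable luciferase reporter of PERK-eIF2a-CHOP signalling · Input – 500 cells/well · Control set – tunicamycin 10 µg/mL final as positive, DMSO-only wells as negative · Timing – 6 h compound treatment, 37 °C · Measure – % activation vs tunicamycin · Technique – luminescence read with Steady-Glo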
UPR XBP1 act = activators of adaptive XBP1 UPR arm, primary screen, cell-based, CHO-XBP1 luciferase reporter, luminescence, uHTS; activation, % at 20 µM; actives 0.33% (n = 330,000); AID 463104, 2010; IRE1-XBP1 UPR activation; percent of tunicamycin response, DMSO as zero;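 active means versus positive control, 20 µM dose yields 30% or more activation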;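 further: 100% = tunicamycin at 10 µg/mL and 0% = DMSO only wells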
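Material: CHO-XBP1 cells stably carrying IRE1-XBP1-driven luciferase reporter | Medium: F12 with 10% serum | Compound dosing: 20 µM single concentration, DMSO 1% | Incubation: Overnight seeding at 37 °C, 6 h compound treatment at 37 °C | Detection: Steady-Glo luminescence read | Read-out basis: % activation of reporter signal versus tunicamycin and DMSO controls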
CHOP inhibitor = inhibitors of CHOP promoter induction, primary screen, cell-based, unfolded protein response, luciferase reporter; actives 3.8% (n = 220,000); inhibition, % at 10 µM; CHO-K1 CHOP-promoter luciferase, tunicamycin-induced, 15-18 h;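 active means compounds that reduced the stress-induced luciferase reporter signal by more than about 70% of percent inhibition, limit read from the data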;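 further: 0% = tunicamycin plus vehicle and 100% = wells without tunicamycin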
T cruzi inh = inhibitors of intracellular T. cruzi growth, primary screen, luminescence, NIH3T3 host cells. T. cruzi beta-gal in NIH3T3, 90 h. inhibition, % (no concentration beside the values). actives 1.4% (n = 300,000);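 active means mean inhibition across valid replicates above about 55%, limit read from the data; inconclusive means mean below that limit but half or more replicates reach it; inactive means mean below it, under half of replicates reach it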;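 further: signal also drops with host cell toxicity which is not excluded here; 0% = plate median of DMSO wells and 100% = zero luminescence signal; higher percent means less beta-gal luminescence so fewer parasites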
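assay system = mouse NIH/3T3 fibroblasts infected with β-gal-expressing T. cruzi Tulahuen C4 | input = 5,000 NIH/3T3 host cells per well | buffer or medium = DMEM plus 2% FBS | timing = 3 h host attachment, then at least 90 h co-culture | measured by = GalScreen luminescence, 60 min | evaluation = luminescence reflecting intracellular parasite burden, expressed as percent inhibition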
An asterisk follows results filed as active.

How did COc1ccc(CNC(=O)C[C@H]2C[C@H](C(=O)N3CCCCC3)[C@@]3(CCc4ccccc4)c4[nH]c5ccc(Cl)cc5c4CCN3C2=O)cc1OC do in these assays?
CHOP UPR activ: 9; UPR XBP1 act: 7

What do the screens show for `CCCCN(CC)Cc1ccc(CNC(=S)Nc2c(C)cc(C)cc2C)o1`?
Dynein transport: 0.43; L major viab: 22; CHOP UPR activ: 0; UPR XBP1 act: -1; CHOP inhibitor: -3; T cruzi inh: 13

How did CCOC(=O)CCn1nc(-c2ccc(Cl)cc2)cc1N do in these assays?
Dynein transport: -0.16; L major viab: 4; CHOP UPR activ: 5; UPR XBP1 act: 0; CHOP inhibitor: 19; T cruzi inh: 0

Results for COc1ccc(OC)c2sc(NC(=O)c3ccc(Br)s3)nc12 ?
Dynein transport: -0.72; L major viab: -7; CHOP UPR activ: 4; UPR XBP1 act: 4; CHOP inhibitor: 91*; T cruzi inh: -12

Results for Cc1cccc(S(=O)(=O)Nc2ccc(-n3c(C)nc4ccccc4c3=O)cc2)c1 ?
CHOP UPR activ: 0; UPR XBP1 act: -5; T cruzi inh: -11

How did Cc1cccc(Nc2ncnc3ccccc23)c1 do in these assays?
Dynein transport: -0.088; L major viab: 88*; CHOP UPR activ: 2; UPR XBP1 act: 1; CHOP inhibitor: -4; T cruzi inh: -16

How did CCN1CCN(Cc2nc3c(c(=O)n(C)c(=O)n3C)n2Cc2cccc3ccccc23)CC1 do in these assays?
Dynein transport: -0.37; L major viab: 92*; CHOP UPR activ: 1; UPR XBP1 act: 2; CHOP inhibitor: -7; T cruzi inh: -3

How did Cc1ccc(/C=C2\SC(=S)N(CCCC(=O)NNC(=O)c3ccccc3O)C2=O)cc1 do in these assays?
Dynein transport: 2.9; CHOP UPR activ: -8; UPR XBP1 act: -6; CHOP inhibitor: 98*; T cruzi inh: 18

How did CCOc1cc(N2CCOCC2)c(OCC)cc1NC(=O)c1ccc2ccccc2n1 do in these assays?
Dynein transport: 0.025; L major viab: 19; CHOP UPR activ: 2; UPR XBP1 act: 4; CHOP inhibitor: -6; T cruzi inh: 58*

Results for Cc1ccc(C)c(S(=O)(=O)N2CCN(Cc3ccc(O)c4ncccc34)CC2)c1 ?
Dynein transport: -1.1; L major viab: 100*; CHOP UPR activ: -1; UPR XBP1 act: 3; CHOP inhibitor: 76*; T cruzi inh: -5

What do the screens show for `COc1ccccc1NC(=S)N(Cc1cccnc1)Cc1ccccc1Cl`?
Dynein transport: -0.56; L major viab: 77*; CHOP UPR activ: 1; UPR XBP1 act: -2; CHOP inhibitor: -7; T cruzi inh: -4

Results for COc1cc(OC)cc(C(=O)Nc2ccc(CN3CCCCC3)cc2)c1 ?
Dynein transport: 1.8; L major viab: 10; CHOP UPR activ: -2; UPR XBP1 act: -2; CHOP inhibitor: 0; T cruzi inh: 21

What do the screens show for `O=C(CSc1nc2ccccc2c(=O)n1-c1ccccc1)c1c[nH]c2ccccc12`?
Dynein transport: -0.5; L major viab: 51*; CHOP UPR activ: -3; UPR XBP1 act: 0; CHOP inhibitor: 76*; T cruzi inh: -2

How did O=C(N[C@H]1/C=C\[C@@H](O)CCCC1)OCc1ccccc1 do in these assays?
CHOP UPR activ: 3; UPR XBP1 act: 0

How did O=[N+]([O-])c1cccc(CSc2nnc(Cc3ccccc3)n2-c2ccc(F)cc2)c1 do in these assays?
Dynein transport: -0.46; L major viab: 1; CHOP UPR activ: -1; UPR XBP1 act: 0; CHOP inhibitor: 32; T cruzi inh: 15

What do the screens show for `Cc1ccc(NC(=O)Cc2nnc(SCC(=O)NC3CCCC3)n2C)c(C)c1`?
CHOP UPR activ: 1; UPR XBP1 act: -3; T cruzi inh: 4

Screens as filed in PubChem BioAssay.
